Reference: ChEMBL document CHEMBL1128437, “Derivatives of 17-phenyl-18,19,20-trinorprostaglandin F2 alpha isopropyl ester: potential antiglaucoma agents” (J Med Chem, 1995)
Values belong to the compound of their own block, whether it stands above or below them.

Assays:
Felis catus [1] = species on record: Felis catus; assay: The maximal difference in Intraocular Pressure (IOP) between treated and control eyes. The effect was tested in cats at a dose of 1.0 (ug/eye); type: functional
Method in brief: (§1)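 Domestic female cats, 2–3 kg, trained for IOP measurement. One eye received a topical drop (20 µL) of drug in 0.9% NaCl with 0.5% polysorbate 80; the other eye received vehicle. IOP was read by pneumatonometer under oxibuprocain local anaesthesia before dosing and at 1, 3, 6 and 23 h. The maximal treated-minus-control difference was taken. Area between curves is the treated-eye AUC minus control-eye AUC, per animal.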

Felis catus [2] = species on record: Felis catus; assay: The maximal difference in […] pupil diameter between treated and control eyes. The effect was tested in cats at a dose of 1.0 (ug/eye); type: functional
Method in brief: (§2)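 Trained female cats, 2–3 kg, were dosed unilaterally with one 20 µL topical drop of drug in 0.9% NaCl/0.5% polysorbate 80, with vehicle in the contralateral eye. Horizontal pupil diameter was measured with a millimetre ruler under constant 10 lux illumination before dosing and at 1, 3, 6 and 23 h. Reported as maximal treated–control difference or as area between curves, per animal.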

Felis catus [3] = species on record: Felis catus; assay: The mean area between curves for Intraocular Pressure (IOP) measured in treated and control eyes. The effect was tested in cats at a dose of 10.0 (ug/eye); type: functional; method in brief: as §1
Felis catus [4] = species on record: Felis catus; assay: The mean area between curves for Intraocular Pressure (IOP) measured in treated and control eyes. The effect was tested in cats at a dose of 1.0 (ug/eye); type: functional; method in brief: as §1
Felis catus [5] = species on record: Felis catus; assay: The maximal difference in Intraocular Pressure (IOP) between treated and control eyes. The effect was tested in cats at a dose of 10.0 (ug/eye); type: functional; method in brief: as §1
Felis catus [6] = species on record: Felis catus; assay: The maximal difference in […] pupil diameter between treated and control eyes. The effect was tested in cats at a dose of 10.0 (ug/eye); type: functional; method in brief: as §2
Felis catus [7] = species on record: Felis catus; assay: The mean area between curves for pupil diameter between treated and control eyes. The effect was tested in cats at a dose of 10.0 (ug/eye); type: functional; method in brief: as §2
Felis catus [8] = species on record: Felis catus; assay: The mean area between curves for pupil diameter between treated and control eyes. The effect was tested in cats at a dose of 1.0 (ug/eye); type: functional; method in brief: as §2
Oryctolagus cuniculus [9] = species on record: Oryctolagus cuniculus; assay: The mean area between curves for conjunctival hyperemia between treated and control eyes. The effect was tested in rabbit at a dose of 0.5 (ug/eye)
Oryctolagus cuniculus [10] = species on record: Oryctolagus cuniculus; assay: The maximal difference in conjunctival hyperemia between treated and control eyes. The effect was tested in rabbit at a dose of 0.5 (ug/eye)
Monkey [11] = assay: The mean area between curves for Intraocular Pressure (IOP) measured in treated and control eyes. The effect was tested in monkey at a dose of 1.0 (ug/eye); type: functional, Cercopithecidae
Method in brief: (§3)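 Cynomolgus monkeys trained for IOP measurement were sedated with ketamine (2–3 mg/kg) for transport and seated in restraint chairs under oxibuprocain local anaesthesia. One eye received a 10 µL drop of drug in 0.9% NaCl/0.5% polysorbate 80; the fellow eye received vehicle. IOP was read by pneumatonometer calibrated for monkey eyes before dosing and at 1, 2, 4 and 6 h. Matched-pair t test, n = 6.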

Felis catus [12] = species on record: Felis catus; assay: The mean area between curves for Intraocular Pressure (IOP) measured in treated and control eyes. The effect was tested in cats at a dose of 3.0 (ug/eye); type: functional; method in brief: as §1
Monkey [13] = assay: The maximal difference in Intraocular Pressure (IOP) measured in treated and control eyes. The effect was tested in monkey at a dose of 3.0 (ug/eye); type: functional, Cercopithecidae; method in brief: as §3
Felis catus [14] = species on record: Felis catus; assay: The mean ocular irritation in the treated eyes. An arbitrary scale of from 0 to 3 was used, 0 indicates absence of irritation and 3 complete closure of the lids. The effect was tested in cats at a dose of 3.0 (ug/eye); type: functional
Method in brief: (§4)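 Ocular irritation was scored in the treated eye of trained female cats, 2–3 kg. Drug was given as one topical 20 µL drop in 0.9% NaCl with 0.5% polysorbate 80. The contralateral eye got vehicle only.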

Felis catus [15] = species on record: Felis catus; assay: The maximal difference in […] pupil diameter between treated and control eyes. The effect was tested in cats at a dose of 3.0 (ug/eye); type: functional; method in brief: as §2
Monkey [16] = assay: The maximal difference in Intraocular Pressure (IOP) measured in treated and control eyes. The effect was tested in monkey at a dose of 1.0 (ug/eye); type: functional, Cercopithecidae; method in brief: as §3
Felis catus [17] = species on record: Felis catus; assay: The mean area between curves for pupil diameter between treated and control eyes. The effect was tested in cats at a dose of 3.0 (ug/eye); type: functional; method in brief: as §2
Felis catus [18] = species on record: Felis catus; assay: The mean ocular irritation in the treated eyes. An arbitrary scale of from 0 to 3 was used, 0 indicates absence of irritation and 3 complete closure of the lids. The effect was tested in cats at a dose of 1.0 (ug/eye); type: functional; method in brief: as §4
Felis catus [19] = species on record: Felis catus; assay: The maximal difference in Intraocular Pressure (IOP) between treated and control eyes. The effect was tested in cats at a dose of 3.0 (ug/eye); type: functional; method in brief: as §1
Felis catus [20] = species on record: Felis catus; assay: The mean ocular irritation in the treated eyes. An arbitrary scale of from 0 to 3 was used, 0 indicates absence of irritation and 3 complete closure of the lids. The effect was tested in cats at a dose of 10.0 (ug/eye); type: functional; method in brief: as §4
Monkey [21] = assay: The mean area between curves for Intraocular Pressure (IOP) measured in treated and control eyes. The effect was tested in monkey at a dose of 3.0 (ug/eye); type: functional, Cercopithecidae; method in brief: as §3
Monkey [22] = assay: The maximal difference in Intraocular Pressure (IOP) measured in treated and control eyes. The effect was tested in monkey at a dose of 10.0 (ug/eye); type: functional, Cercopithecidae; method in brief: as §3
Oryctolagus cuniculus [23] = species on record: Oryctolagus cuniculus; assay: The maximal difference in conjunctival hyperemia between treated and control eyes. The effect was tested in rabbit at a dose of 0.1 (ug/eye)
Monkey [24] = assay: The mean area between curves for Intraocular Pressure (IOP) measured in treated and control eyes. The effect was tested in monkey at a dose of 10.0 (ug/eye); type: functional, Cercopithecidae; method in brief: as §3
Oryctolagus cuniculus [25] = species on record: Oryctolagus cuniculus; assay: The mean area between curves for conjunctival hyperemia between treated and control eyes. The effect was tested in rabbit at a dose of 0.1 (ug/eye)
Felis catus [26] = species on record: Felis catus; assay: Concentration giving half-maximal contraction of the cat iris sphincter muscle was determined in vitro; type: functional; conditions: Felis catus, Sphincter muscle
Method in brief: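 Compounds were tested as hydrolysed free acids on isolated cat iris sphincter in organ baths. Bath solution was bicarbonate physiological saline with glucose plus indomethacin 2.8 × 10⁻⁶ M, atropine 10⁻⁷ M and propranolol 10⁻⁶ M. Resting tension was 150 mg, with at least 30 min equilibration. Cumulative dosing was at 5–10 min intervals. Isometric contraction was normalised to each tissue's maximum, averaged over four preparations, and fitted with a Hill equation for EC50.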

SMILES: CC(C)OC(=O)CCC/C=C\C[C@@H]1[C@@H](/C=C/[C@H](O)CCc2ccc(-c3ccccc3)cc2)[C@H](O)C[C@@H]1O
Imax (Felis catus [1]): <-1 mmHg | Pmax (Felis catus [2]): 0.5 mm | I ABC (Felis catus [3]): -2 | I ABC (Felis catus [4]): -8.3 | Imax (Felis catus [5]): -0.3 mmHg | Pmax (Felis catus [6]): < -0.8 mm | P ABC (Felis catus [7]): -3.8 | P ABC (Felis catus [8]): 1.8 | H ABC (Oryctolagus cuniculus [9]): 0.7 | Hmax (Oryctolagus cuniculus [10]): <0.5

SMILES: Cc1cccc(CC[C@H](O)/C=C/[C@@H]2[C@@H](C/C=C\CCCC(=O)OC(C)C)[C@@H](O)C[C@H]2O)c1
I ABC (Monkey [11]): -3.6 | I ABC (Felis catus [12]): 8 | Imax (Felis catus [1]): -1 mmHg | Pmax (Felis catus [2]): < -6.8 mm | Imax (Monkey [13]): <-0.6 mmHg | I ABC (Felis catus [3]): 14.1 | I ABC (Felis catus [4]): -17 | Imax (Felis catus [5]): 2.3 mmHg | Irritation (Felis catus [14]): 0.1 arbitrary units | Pmax (Felis catus [15]): < -8.3 mm | Imax (Monkey [16]): <-2.5 mmHg | P ABC (Felis catus [17]): <-122 | Irritation (Felis catus [18]): 0.3 arbitrary units | Pmax (Felis catus [6]): < -8.8 mm | P ABC (Felis catus [7]): <-149 | Imax (Felis catus [19]): 1.2 mmHg | P ABC (Felis catus [8]): <-85 | Irritation (Felis catus [20]): 0 arbitrary units | H ABC (Oryctolagus cuniculus [9]): <4.9 | I ABC (Monkey [21]): -0.1 | Hmax (Oryctolagus cuniculus [10]): <1.6

SMILES: CC(C)OC(=O)CCC/C=C\C[C@@H]1[C@@H](/C=C/[C@@H](O)CCc2ccc(-c3ccccc3)cc2)[C@H](O)C[C@@H]1O
Imax (Monkey [22]): <1.4 mmHg | Hmax (Oryctolagus cuniculus [23]): 0.2 | I ABC (Felis catus [12]): <-99.3 | Imax (Felis catus [1]): -1 mmHg | Pmax (Felis catus [2]): < -1.5 mm | Imax (Monkey [13]): <0.8 mmHg | I ABC (Felis catus [4]): -10 | Irritation (Felis catus [14]): 1.6 arbitrary units | Pmax (Felis catus [15]): -0.8 mm | P ABC (Felis catus [17]): <-4.9 | Irritation (Felis catus [18]): 0.8 arbitrary units | Imax (Felis catus [19]): <-6 mmHg | P ABC (Felis catus [8]): <-18.3 | H ABC (Oryctolagus cuniculus [9]): 1.2 | I ABC (Monkey [24]): <6.1 | I ABC (Monkey [21]): 3 | H ABC (Oryctolagus cuniculus [25]): 0.2 | Hmax (Oryctolagus cuniculus [10]): <0.4

SMILES: CC(C)OC(=O)CCC/C=C\C[C@@H]1[C@@H](/C=C/[C@@H](O)CCc2ccccc2)[C@H](O)C[C@@H]1O
I ABC (Monkey [11]): <-5.8 | Imax (Felis catus [1]): 2.7 mmHg | Pmax (Felis catus [2]): < 9.7 mm | Imax (Monkey [13]): -2.9 mmHg | I ABC (Felis catus [4]): <36.9 | Imax (Monkey [16]): <-3.3 mmHg | Irritation (Felis catus [18]): 0 arbitrary units | P ABC (Felis catus [8]): -126 | H ABC (Oryctolagus cuniculus [9]): <-4 | I ABC (Monkey [21]): -5.9 | Hmax (Oryctolagus cuniculus [10]): <1.5

Continued, values first:

EC50 (Felis catus [26]): 2.1 µM
SMILES: O=C(O)CCC/C=C\C[C@@H]1[C@@H](/C=C/[C@H](O)CCc2ccc(Br)cc2)[C@H](O)C[C@@H]1O

EC50 (Felis catus [26]): 0.035 µM
SMILES: O=C(O)CCC/C=C\C[C@@H]1[C@@H](/C=C/[C@@H](O)CCc2ccc(Br)cc2)[C@H](O)C[C@@H]1O

EC50 (Felis catus [26]): 0.0067 µM
SMILES: CCCCC[C@H](O)/C=C/[C@@H]1[C@@H](C/C=C\CCCC(=O)O)[C@@H](O)C[C@H]1O [DINOPROST]

EC50 (Felis catus [26]): 0.04 µM
SMILES: Cc1ccc(CCC(O)/C=C/[C@@H]2[C@@H](C/C=C\CCCC(=O)O)[C@@H](O)C[C@H]2O)cc1 (some centres undefined)
